Measured values taken from ChEMBL document CHEMBL5724801, “EUbOPEN Chemogenomics Library - Multiplex” (2024).
“And” between values parts separate entries of the source, which are not always exact repeats. Identical values can stand only once.

System: HEK-293T
Assay: Multiplex assay against HEK293T
Assay type: toxicity, cell-based
Conditions: human
How it was run: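 Phenotypes for tubulin, mitochondrial mass and membrane permeability are expressed as per cents of healthy-nucleus cells. Cells were stained live at seeding with Hoechst33342, BioTracker Green Microtubule Cytoskeleton Dye, MitoTracker Red and Annexin V Alexa Fluor 680, then imaged after compound addition on a CQ1 microscope at 37°C and 5% CO2. Machine-learning gating in CellPathfinder separated Hoechst high-intensity objects from normal cells, divided normal cells by nuclear state (healthy, pyknosed, fragmented) and divided pyknosed cells into mitotic or apoptotic.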

[1] = 12 h, 1 µM, compound concentration 1 uM
[2] = 12 h, 10 µM, compound concentration 10 uM
[3] = 24 h, 1 µM, compound concentration 1 uM
[4] = 24 h, 10 µM, compound concentration 10 uM
[5] = 48 h, 1 µM, compound concentration 1 uM
[6] = 48 h, 10 µM, compound concentration 10 uM

Compound: Cc1cnc(-c2cc(N3CCN(C(=O)CCS(C)(=O)=O)CC3)ncc2Cl)c(C)c1
- Population Apoptotic (%) [1]: 29% and 42%
- Population Fragmented Nuclei (%) [1]: 6%
- Population Healthy Nuclei (%) [1]: 76% and 75%
- Population Hoechst High Intensity Objects (%) [1]: 4% and 9%
- Population Membrane Permeable-Phenotype (%) [1]: 0%
- Population Mitochondria Different-Phenotype (%) [1]: 50% and 69%
- Population Mitotic Cells (%) [1]: 70% and 57%
- Population Normal (%) [1]: 95% and 90%
- Population Pyknosed Nuclei (%) [1]: 16% and 17%
- Population Tubulin-Different-Phenotype (%) [1]: 33% and 24%
- Total Cell Count [1]: 276 and 294
- Population Apoptotic (%) [2]: 42% and 45%
- Population Fragmented Nuclei (%) [2]: 7%
- Population Healthy Nuclei (%) [2]: 82% and 75%
- Population Hoechst High Intensity Objects (%) [2]: 10% and 7%
- Population Membrane Permeable-Phenotype (%) [2]: 0%
- Population Mitochondria Different-Phenotype (%) [2]: 47% and 70%
- Population Mitotic Cells (%) [2]: 57% and 54%
- Population Normal (%) [2]: 89% and 92%
- Population Pyknosed Nuclei (%) [2]: 10% and 17%
- Population Tubulin-Different-Phenotype (%) [2]: 40% and 39%
- Total Cell Count [2]: 409 and 288
- Population Apoptotic (%) [3]: 36% and 40%
- Population Fragmented Nuclei (%) [3]: 8% and 7%
- Population Healthy Nuclei (%) [3]: 78% and 83%
- Population Hoechst High Intensity Objects (%) [3]: 2% and 6%
- Population Membrane Permeable-Phenotype (%) [3]: 1% and 0%
- Population Mitochondria Different-Phenotype (%) [3]: 30% and 36%
- Population Mitotic Cells (%) [3]: 63% and 60%
- Population Normal (%) [3]: 97% and 93%
- Population Pyknosed Nuclei (%) [3]: 12% and 9%
- Population Tubulin-Different-Phenotype (%) [3]: 21% and 13%
- Total Cell Count [3]: 368 and 413
- Population Apoptotic (%) [4]: 33% and 51%
- Population Fragmented Nuclei (%) [4]: 15% and 7%
- Population Healthy Nuclei (%) [4]: 76% and 80%
- Population Hoechst High Intensity Objects (%) [4]: 5%
- Population Membrane Permeable-Phenotype (%) [4]: 0%
- Population Mitochondria Different-Phenotype (%) [4]: 29% and 47%
- Population Mitotic Cells (%) [4]: 66% and 48%
- Population Normal (%) [4]: 94%
- Population Pyknosed Nuclei (%) [4]: 8% and 12%
- Population Tubulin-Different-Phenotype (%) [4]: 31% and 22%
- Total Cell Count [4]: 550 and 392
- Population Apoptotic (%) [5]: 27% and 34%
- Population Fragmented Nuclei (%) [5]: 17% and 14%
- Population Healthy Nuclei (%) [5]: 76% and 78%
- Population Hoechst High Intensity Objects (%) [5]: 1% and 2%
- Population Membrane Permeable-Phenotype (%) [5]: 1% and 0%
- Population Mitochondria Different-Phenotype (%) [5]: 17% and 22%
- Population Mitotic Cells (%) [5]: 72% and 65%
- Population Normal (%) [5]: 98% and 97%
- Population Pyknosed Nuclei (%) [5]: 6%
- Population Tubulin-Different-Phenotype (%) [5]: 10% and 6%
- Total Cell Count [5]: 718 and 595
- Population Apoptotic (%) [6]: 25% and 36%
- Population Fragmented Nuclei (%) [6]: 14%
- Population Healthy Nuclei (%) [6]: 78% and 77%
- Population Hoechst High Intensity Objects (%) [6]: 4% and 3%
- Population Membrane Permeable-Phenotype (%) [6]: 0%
- Population Mitochondria Different-Phenotype (%) [6]: 23% and 32%
- Population Mitotic Cells (%) [6]: 74% and 63%
- Population Normal (%) [6]: 95% and 96%
- Population Pyknosed Nuclei (%) [6]: 7% and 8%
- Population Tubulin-Different-Phenotype (%) [6]: 17% and 15%
- Total Cell Count [6]: 753 and 576

Compound: Cc1ccccc1C(=O)Nc1ccc(C(=O)N2CCCC(N(C)C)c3ccccc32)cc1.Cl (configuration not stated)
- Population Apoptotic (%) [1]: 18% and 53%
- Population Fragmented Nuclei (%) [1]: 6% and 5%
- Population Healthy Nuclei (%) [1]: 80% and 79%
- Population Hoechst High Intensity Objects (%) [1]: 8% and 6%
- Population Membrane Permeable-Phenotype (%) [1]: 0%
- Population Mitochondria Different-Phenotype (%) [1]: 51% and 72%
- Population Mitotic Cells (%) [1]: 81% and 46%
- Population Normal (%) [1]: 91% and 93%
- Population Pyknosed Nuclei (%) [1]: 12% and 14%
- Population Tubulin-Different-Phenotype (%) [1]: 33% and 29%
- Total Cell Count [1]: 519 and 412
- Population Apoptotic (%) [2]: 53% and 64%
- Population Fragmented Nuclei (%) [2]: 6% and 8%
- Population Healthy Nuclei (%) [2]: 70% and 72%
- Population Hoechst High Intensity Objects (%) [2]: 8% and 15%
- Population Membrane Permeable-Phenotype (%) [2]: 0%
- Population Mitochondria Different-Phenotype (%) [2]: 74% and 82%
- Population Mitotic Cells (%) [2]: 46% and 35%
- Population Normal (%) [2]: 91% and 84%
- Population Pyknosed Nuclei (%) [2]: 22% and 18%
- Population Tubulin-Different-Phenotype (%) [2]: 60% and 61%
- Total Cell Count [2]: 233 and 285
- Population Apoptotic (%) [3]: 31% and 30%
- Population Fragmented Nuclei (%) [3]: 11% and 5%
- Population Healthy Nuclei (%) [3]: 79% and 83%
- Population Hoechst High Intensity Objects (%) [3]: 5% and 4%
- Population Membrane Permeable-Phenotype (%) [3]: 0%
- Population Mitochondria Different-Phenotype (%) [3]: 28% and 52%
- Population Mitotic Cells (%) [3]: 68% and 69%
- Population Normal (%) [3]: 94% and 95%
- Population Pyknosed Nuclei (%) [3]: 8% and 11%
- Population Tubulin-Different-Phenotype (%) [3]: 17% and 19%
- Total Cell Count [3]: 727 and 567
- Population Apoptotic (%) [4]: 41% and 44%
- Population Fragmented Nuclei (%) [4]: 8% and 7%
- Population Healthy Nuclei (%) [4]: 70% and 73%
- Population Hoechst High Intensity Objects (%) [4]: 7% and 14%
- Population Membrane Permeable-Phenotype (%) [4]: 0%
- Population Mitochondria Different-Phenotype (%) [4]: 71% and 83%
- Population Mitotic Cells (%) [4]: 58% and 55%
- Population Normal (%) [4]: 92% and 85%
- Population Pyknosed Nuclei (%) [4]: 21% and 18%
- Population Tubulin-Different-Phenotype (%) [4]: 46%
- Total Cell Count [4]: 268 and 285
- Population Apoptotic (%) [5]: 13% and 34%
- Population Fragmented Nuclei (%) [5]: 13% and 10%
- Population Healthy Nuclei (%) [5]: 78% and 82%
- Population Hoechst High Intensity Objects (%) [5]: 2% and 4%
- Population Membrane Permeable-Phenotype (%) [5]: 1% and 0%
- Population Mitochondria Different-Phenotype (%) [5]: 24% and 30%
- Population Mitotic Cells (%) [5]: 86% and 65%
- Population Normal (%) [5]: 97% and 95%
- Population Pyknosed Nuclei (%) [5]: 8% and 6%
- Population Tubulin-Different-Phenotype (%) [5]: 17% and 14%
- Total Cell Count [5]: 1095 and 722
- Population Apoptotic (%) [6]: 55% and 63%
- Population Fragmented Nuclei (%) [6]: 10% and 9%
- Population Healthy Nuclei (%) [6]: 69% and 77%
- Population Hoechst High Intensity Objects (%) [6]: 6%
- Population Membrane Permeable-Phenotype (%) [6]: 0%
- Population Mitochondria Different-Phenotype (%) [6]: 69% and 72%
- Population Mitotic Cells (%) [6]: 44% and 36%
- Population Normal (%) [6]: 93%
- Population Pyknosed Nuclei (%) [6]: 20% and 12%
- Population Tubulin-Different-Phenotype (%) [6]: 49% and 41%
- Total Cell Count [6]: 283 and 314
